This is one part of a sample in which hits are shown more often than they occur.
Pyk2 oligo antag: antagonists of human Pyk2 oligomerization; AID 1347419; 99,000 compounds, 0.83% hits; z-score (the deposit names both 25 µM and 10 µM); Q14289; Q293 cells, Pyk2 FERM NanoBiT luminescence; active compounds read low;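 active = Z-score of -3 or lower, scaled per plate to the spread of control and sample wells; inactive = z-score above -3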;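 note: negative z-score means lost luminescence so less FERM oligomerization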
Target sequence (Q14289 whole entry, looked up): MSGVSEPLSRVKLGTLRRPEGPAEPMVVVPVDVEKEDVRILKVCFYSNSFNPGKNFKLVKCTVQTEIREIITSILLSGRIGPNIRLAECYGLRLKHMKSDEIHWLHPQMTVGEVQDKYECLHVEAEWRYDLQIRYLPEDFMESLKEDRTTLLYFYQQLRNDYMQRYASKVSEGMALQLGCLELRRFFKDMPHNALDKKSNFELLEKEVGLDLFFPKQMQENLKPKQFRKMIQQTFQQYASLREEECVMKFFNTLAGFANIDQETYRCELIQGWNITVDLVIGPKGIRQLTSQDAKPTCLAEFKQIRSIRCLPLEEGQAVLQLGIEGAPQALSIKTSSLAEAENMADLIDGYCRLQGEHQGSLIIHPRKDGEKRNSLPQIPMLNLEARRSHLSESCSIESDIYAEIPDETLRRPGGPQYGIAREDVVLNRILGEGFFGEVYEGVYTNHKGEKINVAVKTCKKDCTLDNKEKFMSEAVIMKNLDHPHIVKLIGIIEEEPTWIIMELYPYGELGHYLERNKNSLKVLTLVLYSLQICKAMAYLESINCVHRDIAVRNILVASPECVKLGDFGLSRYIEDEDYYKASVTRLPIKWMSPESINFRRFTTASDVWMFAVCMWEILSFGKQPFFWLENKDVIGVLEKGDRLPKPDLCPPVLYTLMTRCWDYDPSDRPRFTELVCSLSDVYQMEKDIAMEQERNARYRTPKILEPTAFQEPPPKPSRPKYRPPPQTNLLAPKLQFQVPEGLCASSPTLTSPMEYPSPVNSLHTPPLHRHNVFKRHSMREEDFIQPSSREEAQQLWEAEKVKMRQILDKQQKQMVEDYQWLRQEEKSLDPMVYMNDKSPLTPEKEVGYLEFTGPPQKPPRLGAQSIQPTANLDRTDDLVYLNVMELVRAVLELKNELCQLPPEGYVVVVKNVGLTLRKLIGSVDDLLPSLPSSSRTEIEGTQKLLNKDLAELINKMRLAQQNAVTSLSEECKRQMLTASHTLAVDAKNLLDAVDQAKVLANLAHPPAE
H69AR inhibit: blocks growth of human H69AR lung tumor cells; H69AR lung tumor viability, ATP luminescence, 72 h; active compounds read low; viability, % at 10 µM; 85,000 compounds, 6% hits; AID 598;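 active = viability at or below 40%; inactive = viability above 40%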;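 note: multidrug resistant small cell line overexpressing MRP-1 efflux transporter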
PTEN del growth: PTEN-deleted cell growth suppression. 140,000 compounds, 1.2% hits. HCT116 PTEN-null viability, CellTiter-Glo, 60 h; active compounds read low. viability, % at 10 µM. AID 827;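 active = viability at or below a set limit, 4 SD under the median of all tested compounds, cut at about 3.7% in these data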;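 note: PTEN knockout HCT116 line with beta catenin targeted HCT116 as companion control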
Fibroblast inh: blocks proliferation of human lung fibroblasts. AID 719. 85,000 compounds, 1.1% hits. viability, % at 10 µM. LL 47 human lung fibroblast viability, ATP luminescence; active compounds read low;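 active = viability at or below 50% in the single dose screen; inactive = viability above 50%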;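 note: compound exposure lasted 72 h before the ATP readout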
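Assay system: human lung fibroblast line LL 47, low passage. Input: 1,150 fibroblasts seeded per well. Times: overnight cell rest, 72 h compound treatment at 37 °C. Evaluation: % viability of median cell-only signal. Technique: luminescent ATP detection, CellTiter-Glo. Control set: cell-only wells, no compound.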
HCT116 bCat-KO: beta-catenin-lacking colon tumor cell growth suppression | HCT116 beta-catenin knockout viability, CellTiter-Glo, 60 h; active compounds read low | viability, % at 10 µM | 140,000 compounds, 1.5% hits;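 active = viability at or under a set limit, the compound median less 4 SD, cut at about 6% in these data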
HUVEC prolif 384: inhibitors of human endothelial cell proliferation | HUVEC proliferation, CellTiter-Glo luminescence, 72 h; active compounds read low | viability, % at 10 µM (by protocol) | 86,000 compounds, 1.1% hits;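 active = viability at or below 30%; inactive = viability above 30%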
A number is an active result.

For Cc1cccc(NC2=C(Cl)C(=O)OC2NC(=O)c2ccccc2)c1 (stereo unspecified) the results were Pyk2 oligo antag inactive, H69AR inhibit inactive, PTEN del growth inactive, Fibroblast inh inactive, HCT116 bCat-KO inactive and HUVEC prolif 384 inactive.
For COC(=O)c1cc(OC)c(OC)cc1NC(=O)Cn1nnc(-c2ccccc2Cl)n1 the results were Pyk2 oligo antag inactive, H69AR inhibit 35, PTEN del growth inactive, Fibroblast inh inactive, HCT116 bCat-KO inactive and HUVEC prolif 384 inactive.
COc1ccccc1/C=C/C(=O)OCC(=O)Nc1cc(C(F)(F)F)ccc1N1CCOCC1 was read as PTEN del growth inactive and HCT116 bCat-KO inactive.
Cc1ccc2c(c1)C(c1ccc([N+](=O)[O-])cc1)=NNC(c1ccc(Br)cc1)=N2 was read as PTEN del growth 2.5 and HCT116 bCat-KO 3.5.
Screening C/C(=N/NC(=O)CNC(=O)c1ccccn1)c1ccccc1 returned PTEN del growth inactive and HCT116 bCat-KO inactive.
For Cc1nnc(NC(=O)CSc2nc(C(C)C)nc3ccccc23)s1 the results were Pyk2 oligo antag inactive, PTEN del growth inactive and HCT116 bCat-KO inactive.
For CCOc1ccc2nc(-c3ccccc3)[nH]c2c1 the results were Pyk2 oligo antag inactive, H69AR inhibit 24.0, PTEN del growth inactive, Fibroblast inh inactive, HCT116 bCat-KO inactive and HUVEC prolif 384 inactive.
Screening COc1cc2c(cc1OC)CN(c1nc(CN3CCOCC3)nc3sc4c(c13)CCCC4)CC2 returned PTEN del growth 3.1 and HCT116 bCat-KO inactive.
COc1c2ccoc2c(OC[C@@H](O)C(C)(C)OC)c2oc(=O)ccc12 was read as PTEN del growth inactive and HCT116 bCat-KO inactive.
Screening CC(=O)Oc1ccc2c(C)cc(=O)oc2c1 returned Pyk2 oligo antag inactive, H69AR inhibit inactive, PTEN del growth inactive, Fibroblast inh inactive, HCT116 bCat-KO inactive and HUVEC prolif 384 inactive.
For O=C1c2[nH]nc(-c3ccccc3O)c2C(c2ccc(F)cc2)N1Cc1ccco1 (stereo unspecified) the results were Pyk2 oligo antag inactive, H69AR inhibit 1.8, PTEN del growth inactive, Fibroblast inh inactive, HCT116 bCat-KO inactive and HUVEC prolif 384 inactive.
Screening CSc1nc2sc3c(c2c2nnnn12)CC(C)(C)OC3 returned H69AR inhibit inactive, Fibroblast inh inactive and HUVEC prolif 384 inactive.
`O=C1CC(c2cccnc2)c2cc3c(cc2N1)OCO3` (stereo unspecified) gave H69AR inhibit inactive, PTEN del growth inactive, Fibroblast inh inactive, HCT116 bCat-KO inactive and HUVEC prolif 384 inactive.
For O=c1ccc2cc(O)c(O)cc2o1 the results were H69AR inhibit 37.2, PTEN del growth inactive, Fibroblast inh inactive, HCT116 bCat-KO inactive and HUVEC prolif 384 inactive.
COc1cc(C(=O)N2CCCN(c3nc4cc(C)ccc4cc3C#N)CC2)cc(OC)c1OC was read as H69AR inhibit 9.8, Fibroblast inh inactive and HUVEC prolif 384 inactive.
Screening COc1ccc(OC)c(NC(=O)c2cc(-c3cc(Cl)ccc3O)n[nH]2)c1 returned Pyk2 oligo antag inactive, H69AR inhibit 1.2, PTEN del growth inactive, Fibroblast inh inactive, HCT116 bCat-KO inactive and HUVEC prolif 384 inactive.
Screening COc1ccccc1C1C=C(c2ccc(C)cc2)Nc2nnnn21 (stereo unspecified) returned Pyk2 oligo antag inactive, H69AR inhibit 18.5, PTEN del growth inactive, Fibroblast inh inactive, HCT116 bCat-KO inactive and HUVEC prolif 384 inactive.
`COc1ccc(-c2nnc(SCC#N)o2)cc1` gave Pyk2 oligo antag inactive, H69AR inhibit inactive, PTEN del growth inactive, Fibroblast inh inactive, HCT116 bCat-KO inactive and HUVEC prolif 384 inactive.
Screening C#CCOCCOCCOCCNc1nc(N2CCN(C(=O)[C@H](C)n3cc(CCCN=C(N)N)nn3)CC2)nc(N2CCN(C(=O)[C@H](C)n3cc(CCCN=C(N)N)nn3)CC2)n1 returned PTEN del growth inactive and HCT116 bCat-KO inactive.
`O=c1cc(N2CCC(Cc3ccccc3)CC2)[nH]c(=O)n1C1CCCCC1` gave Pyk2 oligo antag inactive, H69AR inhibit 27, PTEN del growth inactive, Fibroblast inh inactive, HCT116 bCat-KO inactive and HUVEC prolif 384 inactive.
O=C1C(=O)N(Cc2ccco2)C(c2cccc(Cl)c2)/C1=C(\O)c1ccc2c(c1)OCCO2 (stereo unspecified) was read as Pyk2 oligo antag inactive, PTEN del growth inactive and HCT116 bCat-KO inactive.
For COc1ccc(S(=O)(=O)Nc2ccc(S(=O)(=O)N3CCCCC3)cc2)cc1 the results were Pyk2 oligo antag inactive, H69AR inhibit inactive, PTEN del growth inactive, HCT116 bCat-KO inactive and HUVEC prolif 384 inactive.
For Cc1ccc2nc(NC(=O)c3ccc(Cl)s3)sc2c1 the results were H69AR inhibit 20, PTEN del growth inactive, Fibroblast inh inactive, HCT116 bCat-KO inactive and HUVEC prolif 384 inactive.
`Cc1ccc(S(=O)(=O)N2CCN(Cc3nc4ccccc4[nH]3)CC2)cc1C` gave Pyk2 oligo antag inactive, H69AR inhibit 35.0, PTEN del growth inactive, Fibroblast inh inactive, HCT116 bCat-KO inactive and HUVEC prolif 384 inactive.
Screening O=C(c1cccn2c(=O)c3cc(Br)ccc3nc12)N1CCN(c2ccccn2)CC1 returned Pyk2 oligo antag inactive, H69AR inhibit inactive, PTEN del growth inactive, Fibroblast inh inactive, HCT116 bCat-KO inactive and HUVEC prolif 384 inactive.
For N#CC1=C(N)Oc2cc3ccccc3cc2C1c1cccnc1 (stereo unspecified) the results were Pyk2 oligo antag inactive, H69AR inhibit 19.6, PTEN del growth inactive, Fibroblast inh inactive, HCT116 bCat-KO inactive and HUVEC prolif 384 inactive.
For COc1cc(OC)c(NS(=O)(=O)c2ccc(Cl)c(C(=O)OC(C)C(=O)N3CCCC3)c2)cc1Cl (stereo unspecified) the results were PTEN del growth inactive and HCT116 bCat-KO inactive.
`N/C(=N\OC(=O)C1CCCCC1)c1ccccn1` gave Pyk2 oligo antag inactive, PTEN del growth inactive and HCT116 bCat-KO inactive.
For CCC(C)Nc1nc(-c2cccc(OC)c2O)nc2ccccc12 (stereo unspecified) the results were Pyk2 oligo antag inactive, H69AR inhibit 4.9, PTEN del growth 2.1, Fibroblast inh inactive, HCT116 bCat-KO 2.5 and HUVEC prolif 384 inactive.
`Cc1cc(C)cc(OCC(=O)N2N=C(C(F)(F)F)CC2(O)C(C)(C)C)c1` (stereo unspecified) gave Pyk2 oligo antag inactive, H69AR inhibit 33.5, PTEN del growth inactive, Fibroblast inh inactive, HCT116 bCat-KO inactive and HUVEC prolif 384 inactive.
O=C(Oc1ccc(NC2=C(Cl)C(=O)c3ccccc3C2=O)cc1)c1ccc([N+](=O)[O-])cc1 was read as PTEN del growth 1.1 and HCT116 bCat-KO 0.9.
`O=C(c1cn(-c2ccccc2)nc1-c1ccccc1)n1nnc2ccccc21` gave Pyk2 oligo antag inactive, H69AR inhibit inactive, PTEN del growth inactive, Fibroblast inh inactive, HCT116 bCat-KO inactive and HUVEC prolif 384 inactive.
